{"source": "paper PMC4783179", "about": "(The Journal of comparative neurology, 2015)", "key": {"[1]": {"biological_target": "serotonin 5-HT1A receptor (Homo sapiens, UniProt P08908)", "format": "binding", "settings": "human cloned receptor, PDSP"}, "[2]": {"test_system": "serotonin 5-HT1A receptor", "format": "binding, human", "settings": "[5-HT1A affinity/other receptor affinity]×100; 5-HT1A 0.6 or 2.2 nM for WAY-100635, 0.9 nM for Mefway"}, "[3]": {"biological_target": "5-HT7 (Homo sapiens, UniProt P34969)", "sequence (P34969 whole entry)": "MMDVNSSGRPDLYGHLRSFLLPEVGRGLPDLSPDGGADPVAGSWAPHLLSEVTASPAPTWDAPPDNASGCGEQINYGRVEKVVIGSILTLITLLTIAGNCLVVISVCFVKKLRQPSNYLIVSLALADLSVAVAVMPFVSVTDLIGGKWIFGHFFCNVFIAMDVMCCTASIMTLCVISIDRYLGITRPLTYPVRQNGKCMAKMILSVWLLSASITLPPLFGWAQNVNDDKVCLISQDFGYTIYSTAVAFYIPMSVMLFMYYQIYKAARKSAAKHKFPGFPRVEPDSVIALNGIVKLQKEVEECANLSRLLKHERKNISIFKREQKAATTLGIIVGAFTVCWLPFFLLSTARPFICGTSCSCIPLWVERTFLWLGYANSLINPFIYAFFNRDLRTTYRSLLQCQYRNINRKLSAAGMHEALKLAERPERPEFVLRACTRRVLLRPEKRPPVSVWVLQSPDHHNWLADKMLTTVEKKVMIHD", "experiment": "NIMH PDSP binding affinity, human cloned receptor"}, "[4]": {"biological_target": "α1B (Homo sapiens, UniProt P35368)", "sequence (P35368 whole entry)": "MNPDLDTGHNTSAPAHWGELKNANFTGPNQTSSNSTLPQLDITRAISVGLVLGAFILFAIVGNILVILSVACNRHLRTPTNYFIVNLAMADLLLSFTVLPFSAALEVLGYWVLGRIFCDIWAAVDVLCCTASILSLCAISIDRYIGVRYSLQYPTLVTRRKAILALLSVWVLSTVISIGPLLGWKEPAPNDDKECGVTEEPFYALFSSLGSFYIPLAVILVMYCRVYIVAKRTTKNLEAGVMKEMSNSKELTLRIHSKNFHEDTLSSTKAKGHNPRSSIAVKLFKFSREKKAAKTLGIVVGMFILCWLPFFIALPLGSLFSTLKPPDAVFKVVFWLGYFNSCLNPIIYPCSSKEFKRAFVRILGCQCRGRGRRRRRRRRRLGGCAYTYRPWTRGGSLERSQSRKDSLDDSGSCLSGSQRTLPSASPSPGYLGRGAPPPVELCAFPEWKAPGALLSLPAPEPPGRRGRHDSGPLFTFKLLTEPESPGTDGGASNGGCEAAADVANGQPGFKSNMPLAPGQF", "experiment": "NIMH PDSP binding affinity, human cloned receptor"}, "[5]": {"biological_target": "D3 subtype (Homo sapiens, UniProt P35462)", "sequence (P35462 whole entry)": "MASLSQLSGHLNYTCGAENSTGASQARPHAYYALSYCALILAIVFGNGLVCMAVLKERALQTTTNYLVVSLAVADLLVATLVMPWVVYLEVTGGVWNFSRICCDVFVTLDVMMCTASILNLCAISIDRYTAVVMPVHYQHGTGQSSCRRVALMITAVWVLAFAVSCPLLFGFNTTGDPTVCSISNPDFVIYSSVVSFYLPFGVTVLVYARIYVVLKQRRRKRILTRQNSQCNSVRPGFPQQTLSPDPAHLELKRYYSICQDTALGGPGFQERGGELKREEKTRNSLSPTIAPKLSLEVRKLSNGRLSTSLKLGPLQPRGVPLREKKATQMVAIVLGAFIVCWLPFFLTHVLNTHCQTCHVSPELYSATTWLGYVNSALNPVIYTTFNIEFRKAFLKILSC", "experiment": "NIMH PDSP binding affinity, human cloned receptor", "settings": "read-out: Affinity, D3 subtype"}, "[6]": {"biological_target": "D2 subtype (Homo sapiens, UniProt P14416)", "sequence (P14416 whole entry)": "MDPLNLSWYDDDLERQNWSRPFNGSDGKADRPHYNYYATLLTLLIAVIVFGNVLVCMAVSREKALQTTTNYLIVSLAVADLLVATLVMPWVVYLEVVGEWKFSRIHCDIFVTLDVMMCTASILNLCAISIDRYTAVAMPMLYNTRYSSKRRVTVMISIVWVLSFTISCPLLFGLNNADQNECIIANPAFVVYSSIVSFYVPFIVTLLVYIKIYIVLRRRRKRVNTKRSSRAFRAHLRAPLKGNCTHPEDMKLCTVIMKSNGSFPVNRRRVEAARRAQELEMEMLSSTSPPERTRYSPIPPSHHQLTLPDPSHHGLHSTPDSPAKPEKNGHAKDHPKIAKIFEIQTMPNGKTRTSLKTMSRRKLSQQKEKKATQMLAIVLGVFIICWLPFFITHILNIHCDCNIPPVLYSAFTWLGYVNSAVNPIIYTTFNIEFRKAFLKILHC", "experiment": "NIMH PDSP binding affinity, human cloned receptor", "settings": "read-out: Affinity, D2 subtype"}, "[7]": {"biological_target": "D1 (Homo sapiens, UniProt P21728)", "sequence (P21728 whole entry)": "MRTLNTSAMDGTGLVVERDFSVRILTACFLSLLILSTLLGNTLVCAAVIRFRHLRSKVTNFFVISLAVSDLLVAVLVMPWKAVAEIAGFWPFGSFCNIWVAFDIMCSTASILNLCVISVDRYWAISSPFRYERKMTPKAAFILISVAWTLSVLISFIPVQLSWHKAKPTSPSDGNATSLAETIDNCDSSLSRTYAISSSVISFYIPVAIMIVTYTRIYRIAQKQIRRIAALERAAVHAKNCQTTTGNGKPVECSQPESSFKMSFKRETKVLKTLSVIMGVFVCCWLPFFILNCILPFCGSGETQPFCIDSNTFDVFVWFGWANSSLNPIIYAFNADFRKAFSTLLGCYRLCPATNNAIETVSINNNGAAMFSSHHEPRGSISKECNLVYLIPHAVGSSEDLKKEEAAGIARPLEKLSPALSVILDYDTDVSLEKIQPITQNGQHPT", "experiment": "NIMH PDSP binding affinity, human cloned receptor", "settings": "D1-like receptors"}, "[8]": {"biological_target": "multidrug resistance 1 protein (MDR1; P-glycoprotein) (Homo sapiens, UniProt P08183)", "experiment": "Multidrug resistance", "format": "biochemical", "settings": "read-out: IC50 as potential substrate of MDR1 (P-glycoprotein)"}, "[9]": {"biological_target": "T1, 5-HT1A receptors (Canis lupus familiaris, UniProt Q6XXX9)", "T1 sequence (Q6XXX9 1-423)": "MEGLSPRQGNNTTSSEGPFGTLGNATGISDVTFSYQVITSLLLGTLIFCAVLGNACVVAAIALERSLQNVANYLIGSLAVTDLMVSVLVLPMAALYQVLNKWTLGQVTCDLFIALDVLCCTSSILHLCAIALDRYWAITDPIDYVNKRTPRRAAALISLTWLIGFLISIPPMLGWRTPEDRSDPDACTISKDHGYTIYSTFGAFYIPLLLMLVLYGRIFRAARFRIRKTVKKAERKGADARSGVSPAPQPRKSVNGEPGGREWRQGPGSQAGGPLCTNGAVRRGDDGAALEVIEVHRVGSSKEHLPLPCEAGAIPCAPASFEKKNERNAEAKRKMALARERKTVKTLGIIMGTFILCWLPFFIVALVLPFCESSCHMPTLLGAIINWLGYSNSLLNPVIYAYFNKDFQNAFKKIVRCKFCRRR", "experiment": "In vitro autoradiography of 18F-Mefway, beagle dog brain slices", "format": "binding", "method_in_brief": "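Dog tissue: unfixed beagle brain (4.5–15.4 yr), stored at −80 °C, cut as 10 µm hemi-coronal slices with hippocampus and cortex. Human tissue: postmortem hippocampus (PMI 3.8–5.8 h), cut at 7 µm. Slices preincubated in 50 mM Tris-HCl pH 7.4 for 10 min at room temperature, then incubated with 37–185 kBq/mL tracer at 37 °C for 1 h. […] Two 1-min ice-cold buffer washes, then 24 h phosphor-screen exposure. Binding read as DLU/mm².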"}, "[10]": {"test_system": "Sprague-Dawley rats", "experiment": "Expanded acute toxicity study", "format": "in vivo, rat", "settings": "for Maximum tolerated dose (MTD) / No observed adverse effect level (NOAEL): intravenous, Days 1, 3 and 6, male and female rats", "method_in_brief": "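Sprague-Dawley rats, 40 males and 40 females, 8–9 weeks old (males 243–283 g, females 175–202 g), plus a vehicle control group. Dosed i.v. at 4, 20 or 40 μg/kg/day (27.8, 139, 278 μg/m²/day). Monitored clinical signs (motor and behavioural), body weight, food intake, ophthalmology, haematology, serum chemistry and urinalysis. Histopathology on Days 7 and 20 after euthanasia.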"}, "[11]": {"biological_target": "T2, 5-HT1A receptors (Homo sapiens, UniProt P08908)", "T2 sequence (P08908 1-422)": "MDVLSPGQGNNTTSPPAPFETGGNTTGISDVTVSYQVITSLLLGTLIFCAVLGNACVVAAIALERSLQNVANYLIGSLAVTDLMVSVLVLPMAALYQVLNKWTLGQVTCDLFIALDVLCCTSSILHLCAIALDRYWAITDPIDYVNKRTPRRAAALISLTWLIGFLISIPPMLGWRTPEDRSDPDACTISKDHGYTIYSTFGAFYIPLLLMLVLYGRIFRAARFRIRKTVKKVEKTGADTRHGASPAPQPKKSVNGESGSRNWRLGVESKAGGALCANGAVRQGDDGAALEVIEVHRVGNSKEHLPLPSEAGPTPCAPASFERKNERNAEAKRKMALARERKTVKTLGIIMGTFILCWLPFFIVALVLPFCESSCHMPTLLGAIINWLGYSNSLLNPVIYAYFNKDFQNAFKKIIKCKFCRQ", "settings": "ref Hillmer et al., 2014, cited from earlier work; for HP/CB PET ratio / Brain Uptake: human; for HP/CB PET ratio: 90 mins post-injection; for Brain Uptake: initial, 1–2 min post-injection"}, "[12]": {"settings": "rhesus monkey; ref Wooten et al., 2013; cited from earlier work"}, "[13]": {"settings": "[5-HT1A affinity/other receptor affinity]×100, 5-HT1A 0.6 or 2.2 nM for WAY-100635, 0.9 nM for Mefway"}, "[14]": {"settings": "dog brain cortex, relative to layers I and II"}}, "note": "Where two headings read alike, the source gives them in different places. Marks after values point to notes of the source that are not given here."}
{"smiles": "COc1ccccc1N1CCN(CCN(C(=O)C2CCC(CF)CC2)c2ccccn2)CC1", "note": "(centres unmarked) [Mefway]", "values": [{"measurement": "Binding affinity, Ki, 5-HT1A", "setting": "[1]", "value": "subnanomolar affinity"}, {"measurement": "Ki", "setting": "[1]; read-out: Binding affinity, Ki, 5-HT1A", "value": 0.9, "unit": "nM"}, {"measurement": "% human 5HT1A Selectivity, 5-HT1A", "setting": "[2]", "value": 100, "unit": "%"}, {"measurement": "% human 5HT1A Selectivity, 5-HT7", "setting": "[3]; [13]", "value": 0.30, "unit": "%"}, {"measurement": "Ki", "setting": "[3]; read-out: Binding affinity, Ki, 5-HT7, human cloned receptor, PDSP", "value": 297, "unit": "nM"}, {"measurement": "% human 5HT1A Selectivity, α1B", "setting": "[4]; [13]", "value": 0.18, "unit": "%"}, {"measurement": "Ki", "setting": "[4]; read-out: Binding affinity, Ki, α1B, human cloned receptor, PDSP", "value": 505, "unit": "nM"}, {"measurement": "Ki", "setting": "[5]", "value": 139, "unit": "nM"}, {"measurement": "Ki", "setting": "[6]", "value": 188, "unit": "nM"}, {"measurement": "Affinity, D1 subtype", "setting": "[7]", "value": "very poor affinities"}, {"measurement": "IC50", "setting": "[8]", "value": "> 30000", "unit": "nM"}, {"measurement": "Level of binding in cortical layers I and II", "setting": "[9]; dog brain cortex, relative to highest layer", "value": 100, "unit": "%"}, {"measurement": "Level of binding in cortical layers III and IV", "setting": "[9]; [14]", "value": 31, "unit": "%"}, {"measurement": "Level of binding in cortical layers V and VI", "setting": "[9]; [14]", "value": 36, "unit": "%"}, {"measurement": "Ratio of hippocampus to white matter, autoradiography", "setting": "[9]; dog brain, same brain slice", "value": "> 50"}, {"measurement": "Binding displaced in hippocampus and cortex", "setting": "[9]; in the presence of 10 μM of WAY-100635, dog (all the species)", "value": "> 95", "unit": "%"}, {"measurement": "Morbidity or mortality", "setting": "[10]; 4, 20 and 40 μg/kg/day i.v.", "value": "no morbidity or mortality"}, {"measurement": "Tolerability", "setting": "[10]; 4, 20 and 40 μg/kg/day i.v. on Days 1, 3 and 6", "value": "well tolerated"}, {"measurement": "Maximum tolerated dose (MTD)", "setting": "[10]", "value": "> 278", "unit": "μg/m^2/day"}, {"measurement": "No observed adverse effect level (NOAEL)", "setting": "[10]", "value": "> 278", "unit": "μg/m^2/day"}, {"measurement": "Maximum tolerated dose (MTD)", "setting": "[10]; maximum dose level tested", "value": "exceed 40 μg/kg/day"}, {"measurement": "No observed adverse effect level (NOAEL)", "setting": "[10]; maximum dose level tested", "value": "exceed 40 μg/kg/day"}, {"measurement": "Adverse or pharmacologic effects in human subjects", "setting": "[11]; approximately 185 MBq bolus, 6 subjects", "value": "no adverse or clinically detectable pharmacologic effects"}, {"measurement": "Binding potential HP, BPND", "setting": "[11]; human hippocampus", "value": "2.7 ^i"}, {"measurement": "HP/CB PET ratio", "setting": "[11]", "value": "4 ^i"}, {"measurement": "HP/CB PET ratio", "setting": "[11]; listed as 18F-Mefway", "value": 4}, {"measurement": "Brain Uptake", "setting": "[11]", "value": "0.002 ^e %ID/cc"}, {"measurement": "Brain Uptake", "setting": "[11]; listed as 18F-Mefway", "value": 0.002, "unit": "%ID/cc"}, {"measurement": "Free Fraction in plasma", "setting": "[12]", "value": 15, "unit": "% ^j"}]}
